Bioassay records from PubChem BioAssay.
In the library only some 0.72% were active in any assay of this set; here they are far more common.
mIAP activ – increases mouse intestinal alkaline phosphatase activity; activation factor at 10 µM; muIAP, CDP-Star luminescence, 30 min; hits give high values; 1 = vehicle-only enzyme signal, 0 = enzyme-free wells; 330,000 compounds, 0.24% hits;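 active = activation factor of at least 2 at 20 µM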
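System: Mouse IAP enzyme | Also added: CDP-Star substrate | Dosing: Compounds dispensed in DMSO | Schedule: 30 min enzyme-substrate-compound incubation at room temperature | Technique: Chemiluminescence readout | Control set: DMSO-only wells and no-enzyme negative control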
hIAP inh – human IAP inhibition; P09923; purified IAP, CDP-Star luminescence, 30 min; inhibition, % at 10 µM; 330,000 compounds, 0.12% hits; AID 2544;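 active = inhibition reaching a set limit with compound at 10 µM in the primary screen, cut at about 35% in these data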;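 note: plate controls were DMSO wells with enzyme for no effect and no-enzyme buffer wells for full effect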
Target sequence (P09923 whole entry, looked up): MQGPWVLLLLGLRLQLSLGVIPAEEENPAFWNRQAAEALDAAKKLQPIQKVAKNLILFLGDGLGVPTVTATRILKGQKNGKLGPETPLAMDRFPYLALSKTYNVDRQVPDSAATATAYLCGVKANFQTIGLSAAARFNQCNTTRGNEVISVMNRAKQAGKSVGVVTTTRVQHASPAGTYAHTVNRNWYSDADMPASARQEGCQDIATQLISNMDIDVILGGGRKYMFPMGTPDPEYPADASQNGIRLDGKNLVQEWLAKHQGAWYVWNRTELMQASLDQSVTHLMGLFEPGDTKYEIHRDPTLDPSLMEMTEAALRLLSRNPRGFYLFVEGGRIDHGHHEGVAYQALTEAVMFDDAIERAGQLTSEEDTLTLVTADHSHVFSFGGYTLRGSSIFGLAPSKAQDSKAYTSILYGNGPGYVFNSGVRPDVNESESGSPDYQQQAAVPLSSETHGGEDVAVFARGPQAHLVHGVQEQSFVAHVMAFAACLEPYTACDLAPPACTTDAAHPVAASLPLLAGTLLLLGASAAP
bIAP inh – intestinal alkaline phosphatase (bovine) inhibition. purified bovine IAP, CDP-star luminescence, 30 min. inhibition, % at 20 µM. 190,000 tested, under 10 active. AID 1019;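 active = over 50% inhibition of intestinal alkaline phosphatase at 20 µM in the single-dose screen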
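Assay system – bovine IAP enzyme · Quantity – bovine IAP at 1/65,000,000 final dilution · Detection – CDP-star luminescence signal · Times – 30 min reaction at room temperature · Also added – CDP-star substrate at 30 µM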
bIAP activator – intestinal alkaline phosphatase (bovine) activation. purified bovine IAP, CDP-star luminescence, 30 min; hits give high values; fold of DMSO-control signal, blank-subtracted. activation factor at 20 µM. 200,000 compounds, 0.17% hits. AID 1016;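 active = activation factor of 2 or more at 20 µM, a signal rise over negative controls twice the positive control's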
hIAP act – increases human intestinal alkaline phosphatase activity; activation factor at 10 µM; AID 2524; purified human IAP, CDP-Star luminescence, 30 min; hits give high values; 1 = vehicle-only enzyme, 0 = enzyme-free background; P09923; 330,000 compounds, 0.16% hits;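 active = activation factor of the enzyme at least 2-fold when tested at 20 µM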
mIAP block – blocks mouse intestinal alkaline phosphatase. purified mouse IAP, CDP-Star luminescence, 30 min. inhibition, % at 10 µM. 330,000 compounds, 0.2% hits;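 active = inhibition of at least 40% at 10 µM in the primary screen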;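 note: plate controls were DMSO with enzyme for no effect and no enzyme wells for full effect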
* marks the source's active call; other numbers are inactive results; i = inactive; nt = not tested or not shown.

SMILES | mIAP activ | hIAP inh | bIAP inh | bIAP activator | hIAP act | mIAP block
O=C(COC(=O)c1nc(Cl)ccc1Cl)NC(=O)c1ccccc1 | 0.964 | -13.1 | nt | nt | 1.13 | 3.6
COc1cccc(NC(=O)Nc2ccc(Cc3ccncc3)cc2)c1 | 4.57* | -30.9 | 4.3 | 1 | 1.31 | -357.2
Cc1nc2ccccc2c(=O)n1NC(=O)c1ccc([N+](=O)[O-])cc1 | 0.956 | 16.0 | 2.9 | 1 | 0.84 | 4.4
CCCCCOc1ccc(CSCCNC(=S)Nc2ccccc2)cc1 | 2.47* | -69.0 | -5.5 | 1.1 | 1.69 | -147.2
CC(C)C(OC(=O)C1=Cc2ccccc2OC1)C(=O)NC1CCCC1 (centres undefined) | 1.06 | 11.8 | 7.8 | 0.9 | 0.882 | -6.5
CCCN(CCC)C(=O)CSc1nc2n[nH]c(C)c2c(=N)n1-c1ccc(OCC)cc1 | 1.08 | 9.7 | -111.1 | 2.1* | 0.903 | -7.7
CCOc1cc(/C=C2/N=C(C)C(C(=O)OC)=C2O)ccc1O | 0.578 | 16.8 | nt | 0.4 | 0.832 | 42.2*
NNC(=O)Nc1cccc(C(F)(F)F)c1 | 1.01 | 1.5 | -7.8 | 1.1 | 0.985 | -1.2
O=C(Nc1cccc(Cl)c1)NC1CCN(C2CCCCC2)C1 (centres undefined) | 2.32* | -8.4 | nt | nt | 1.08 | -131.6
CCCCCCCCCCSc1n[nH]c(NC(C)=O)n1 | 2.14* | -7.6 | -233.9 | 3.3* | 1.08 | -114.2
COc1ccc(C2CC(c3ccccc3)=NN2c2ccc(C(N)=O)cc2)cc1 (centres undefined) | 2.83* | -5.9 | nt | nt | 1.06 | -182.8
CCOc1cc(C(=S)N2CCOCC2)ccc1OC(=O)c1ccc(C)cc1 | 1.05 | -15.8 | nt | nt | 1.16 | -5.3
COC(=O)c1[nH]c2ccccc2c1NC(=O)CN1CCCCCC1 | 0.958 | -6.8 | -17.1 | 1.2 | 1.07 | 4.2
COCC(C)NS(=O)(=O)c1ccc(C(=O)NC(Cc2ccccc2)c2ccccc2)cc1 (centres undefined) | 2.06* | 0.0 | nt | nt | 1 | -106.5
CC(C)COc1ccc(CNC(=S)NCc2ccccc2)cc1 | 3.74* | -5.0 | 34.8 | 0.7 | 1.05 | -273.8
Cc1ccc(C2(O)C(=O)c3ccccc3C2=O)c(O)c1C | 1.04 | -1.0 | nt | nt | 1.01 | -4.1
CCC(NC(=S)NCc1ccc(F)cc1)c1ccc(C(C)C)cc1 (centres undefined) | 4.15* | 10.1 | nt | nt | 0.899 | -314.7
O=C(N/N=C/c1cccc(O)c1)c1cc(-c2ccccc2)nc2ccccc12 | 0.868 | -1.8 | nt | nt | 1.02 | 13.2
O=C(Nc1cccc(Cl)c1)c1cc(N=Nc2ccc([N+](=O)[O-])cc2Cl)ccc1O | 0.744 | 38.5* | nt | nt | 0.615 | 25.6
Cc1ccc(S(=O)(=O)N(C)C)cc1NC(=O)Nc1ccccc1F | 1.58 | -43.4 | nt | nt | 1.43 | -58.1
O=C(O)CCN1C(=O)c2ccc(NC(=O)Cc3ccc(Cl)cc3)cc2C1=O | 1.15 | 8.5 | 2.6 | 1 | 0.915 | -14.5
Cc1ccc(NC(=S)NC(C)CCc2ccccc2)cc1C (centres undefined) | 2.51* | 1.7 | 4.8 | 1 | 0.983 | -150.9
Nc1[nH]nc2nc(NCc3ccccc3)c3c(c12)CCN(Cc1ccccc1)C3 | 1.16 | -1.0 | -370.5 | 4.7* | 1.01 | -15.9
COc1ccc(CNc2ncnc3c2[nH]c2cc(OC)c(OC)cc23)cc1 | 1.85 | -5.7 | nt | nt | 1.06 | -84.9
COC(=O)c1cccc(NC(=O)Nc2ccc(Cl)c(Cl)c2)c1 | 3.04* | 0.5 | 10.5 | 0.9 | 0.995 | -204.5
SMILES | mIAP activ | hIAP inh | bIAP inh | bIAP activator | hIAP act | mIAP block
CC(C)C(C)(C#N)NC(=O)CSc1nc2scc(-c3ccc(F)cc3)c2c(=O)n1Cc1ccccc1 (centres undefined) | 1.08 | 2.4 | 25.5 | 0.7 | 0.976 | -7.8
Cc1cccc(C)c1Nc1ncnc(N)c1[N+](=O)[O-] | 0.99 | 21.5 | 16.0 | 0.8 | 0.785 | 1.0
N=C1SC(c2ccccc2)C(=O)N1c1ncc(Cc2ccccc2Cl)s1 (centres undefined) | 0.967 | -5.5 | 1.5 | 1 | 1.05 | 3.3
CCOC(=O)c1sc(N=NC2=C(O)CCCC2=O)c(C(=O)OCC)c1C | 0.6 | 24.2 | -11.6 | 1.1 | 0.758 | 40.0*
COc1cccc(-c2cc(C(=O)N3CCc4ccccc4C3)[nH]n2)c1 | 1.14 | 0.9 | nt | nt | 0.991 | -14.2
CCCc1ccc(C(C)NC(=S)NCc2ccc(F)cc2)cc1 (centres undefined) | 2.96* | -46.5 | nt | nt | 1.47 | -195.5
Cc1ccc(S(=O)(=O)N2CCN(CC(=O)NC3CCCc4ccccc43)CC2)c(C)c1 (centres undefined) | 1.27 | -2.7 | i | 56.5* | 1.03 | -26.9
O=C(Nc1ccncc1)Nc1ccc(F)c(Cl)c1 | 1.64 | 4.5 | 3.8 | 1 | 0.955 | -63.6
O=C(NC1CC1)c1ccc2c(c1)S(=O)(=O)c1cc(Cl)ccc1C2=O | 0.849 | 15.3 | nt | nt | 0.847 | 15.1
N/C(=N\OC(=O)c1ccc([N+](=O)[O-])cc1)c1cccnc1 | 1.04 | 2.4 | 5.6 | 0.9 | 0.976 | -4.2
CC(C)c1ccc(NC(=O)C(c2ccccc2)N2CC(=O)Nc3ccccc32)cc1 (centres undefined) | 2.08* | 2.9 | -5.1 | 1.1 | 0.971 | -108.4
COc1ccc(S(=O)(=O)N2CCC(C(=O)Nc3cccc(Cl)c3)CC2)cc1OC | 2.76* | -10.7 | 0.9 | 1 | 1.11 | -176.0
C[C@@H]1NC(=O)c2cc([N+](=O)[O-])cc(I)c2OCC[C@@H](C(=O)NC(CC(=O)O)C(N)=O)NC(=O)[C@H](CC(N)=O)NC1=O (some centres undefined) | 0.553 | 1.2 | -21.8 | 1.2 | 0.988 | 44.7*
COC(=O)c1nnn(-c2nonc2N)c1CSc1nc2ccccc2s1 | 0.946 | 9.7 | 0.9 | 1 | 0.903 | 5.4
CCCN(CCC)C(=O)CSc1nc2n[nH]c(C)c2c(=N)n1-c1ccc(OC)cc1 | 1.28 | -10.5 | -190.4 | 2.9* | 1.1 | -27.6
C[C@@H]1CN([C@H](C)CO)C(=O)c2cc(NC(=O)Nc3ccc(F)cc3)ccc2O[C@H]1CN(C)C(=O)Nc1ccc(C(F)(F)F)cc1 | 2.03* | -6.9 | nt | nt | 1.07 | -103.4
CCCc1ccc(C(C)NC(=S)NC2CCCCC2)cc1 (centres undefined) | 2.31* | -62.9 | nt | nt | 1.63 | -130.5
